Active and inactive are the calls of the source. No cut-off for these calls is given here.
Target: Eukaryotic translation initiation factor 2-alpha kinase 1 (Homo sapiens) (UniProt Q9BQI3)
Assay: Activation of HRI in human CRL2813 cells assessed as increase in CHOP protein expression at 10 uM after 6 hrs by Western blotting analysis
Assay type: cell-based
Conditions: not given
Summary of the method: (§1)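 CRL-2813 melanoma cells grown in serum-containing medium without antibiotics to 70% confluence, treated 6 h (10 μM for CHOP/cyclin D1), lysed in M-PER on ice 30 min, protein by BCA. Equal protein on SDS-PAGE, probed with anti-pS51-eIF2α rabbit mAb, anti-total eIF2α mouse mAb, anti-CHOP, anti-cyclin D1, anti-actin. Three independent experiments.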

Chain of Eukaryotic translation initiation factor 2-alpha kinase 1 (Homo sapiens) (Q9BQI3 whole entry): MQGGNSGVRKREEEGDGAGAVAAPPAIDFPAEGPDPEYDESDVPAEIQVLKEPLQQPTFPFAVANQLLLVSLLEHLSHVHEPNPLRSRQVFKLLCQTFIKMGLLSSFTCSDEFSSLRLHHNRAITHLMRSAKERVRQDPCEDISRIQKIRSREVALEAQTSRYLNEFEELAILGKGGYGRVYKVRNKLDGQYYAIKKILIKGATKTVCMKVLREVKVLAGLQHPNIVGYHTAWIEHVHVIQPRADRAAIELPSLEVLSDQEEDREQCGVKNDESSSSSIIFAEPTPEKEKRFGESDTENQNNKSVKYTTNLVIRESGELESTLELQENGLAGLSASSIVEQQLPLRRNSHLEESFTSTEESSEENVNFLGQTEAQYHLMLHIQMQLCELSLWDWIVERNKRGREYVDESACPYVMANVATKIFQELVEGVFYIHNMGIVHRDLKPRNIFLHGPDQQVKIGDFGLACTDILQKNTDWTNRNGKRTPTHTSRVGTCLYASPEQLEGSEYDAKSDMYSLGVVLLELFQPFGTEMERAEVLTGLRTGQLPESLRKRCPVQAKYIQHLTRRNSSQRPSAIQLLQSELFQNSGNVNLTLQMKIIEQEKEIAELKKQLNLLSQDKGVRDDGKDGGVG

Row | SMILES | Activity
1 | O=C(Nc1cccc(F)c1)N[C@H]1CC[C@H](Oc2ccc(F)cc2)CC1 | Active
2 | O=C(Nc1ccccc1C(F)(F)F)N[C@H]1CC[C@H](Oc2ccc(F)cc2)CC1 | Active

Target: Eukaryotic translation initiation factor 2-alpha kinase 1 (Homo sapiens) (UniProt Q9BQI3)
Assay: Activation of HRI in human CRL-2813-pBISA-DL(ATF-4) reporter cells assessed as eIF2alpha phosphorylation after 8 to 32 hrs by dual-luciferase reporter gene assay
Conditions: not given
Summary of the method: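 Reporter CRL-2813-pBISA-DL(ATF-4) cells incubated with compounds for 8, 16 or 32 h. Firefly/renilla luciferase ratio measured by dual luciferase assay and normalized to vehicle-treated cells.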

Row | SMILES | Activity
3 | O=C(Nc1cccc(C(F)(F)F)c1)N[C@H]1CCCC[C@@H]1Oc1ccc(C(F)(F)F)cc1 (relative stereo) | Active
4 | O=C(Nc1cccc(C(F)(F)F)c1)N[C@H]1CC[C@H](OCc2ccc(F)cc2)CC1 | Active

Target: Eukaryotic translation initiation factor 2-alpha kinase 1 (Homo sapiens) (UniProt Q9BQI3)
Assay: Activation of HRI in human CRL-2813-pBISA-DL(ATF-4) reporter cells assessed as concentration required to obtain F-luciferase expression/R-luciferase expression ratio 3
Conditions: not given
Summary of the method: (§2)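 Stably transfected CRL-2813-pBISA-DL(ATF-4) reporter cells treated with compounds in dose-response; firefly and renilla luciferases read by dual glow luciferase kit. Activity = firefly/renilla (F/R) ratio normalized to DMSO-treated wells (set at 1). Triplicate points fitted to logistic sigmoidal model by nonlinear least squares; C3X = concentration giving F/R = 3, Emax = maximal F/R.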

Row | SMILES | Activity [µM]
5 | O=C(Nc1cccc(C(F)(F)F)c1)N[C@H]1CC[C@H](Oc2ccc(Cl)cc2)CC1 | 1.6
6 | O=C(Nc1cccc(F)c1)N[C@H]1CC[C@H](Oc2ccc(F)cc2)CC1 | 13.5
7 | O=C(Nc1cccc(C(F)(F)F)c1)N[C@H]1CC[C@H](Oc2ccc(C(F)(F)F)cc2)CC1 | 0.3
8 | O=C(Nc1ccccc1Br)N[C@H]1CC[C@H](Oc2ccc(F)cc2)CC1 | 16.4
9 | O=C(Nc1ccc(I)cc1)N[C@H]1CC[C@H](Oc2ccc(F)cc2)CC1 | 6.3
10 | COc1cccc(NC(=O)N[C@H]2CC[C@H](Oc3ccc(F)cc3)CC2)c1 | 26
11 | COC(=O)c1ccccc1NC(=O)N[C@H]1CC[C@@H](Oc2ccc(F)cc2)CC1 | 26.2
12 | O=C(Nc1cccc(I)c1)N[C@H]1CC[C@H](Oc2ccc(F)cc2)CC1 | 5.6
13 | O=C(Nc1cccc(C(F)(F)F)c1)N[C@H]1CCC[C@H](Oc2ccc(C(F)(F)F)cc2)C1 (relative stereo) | 2.7
14 | O=C(Nc1cccc(C(F)(F)F)c1)N[C@H]1CC[C@H](Oc2ccccc2C(F)(F)F)CC1 | 1.2
15 | O=C(Nc1cccc(Br)c1)N[C@H]1CC[C@H](Oc2ccc(F)cc2)CC1 | 5.7
16 | CSc1cccc(NC(=O)N[C@H]2CC[C@H](Oc3ccc(F)cc3)CC2)c1 | 12.2
17 | O=C(Nc1ccc(C(=O)O)cc1)N[C@H]1CC[C@H](Oc2ccc(F)cc2)CC1 | 21.2
18 | O=C(Nc1ccccc1I)N[C@H]1CC[C@H](Oc2ccc(F)cc2)CC1 | 18.5
19 | O=C(Nc1cccc(C(F)(F)F)c1)N[C@H]1CCCC[C@@H]1Oc1ccc(C(F)(F)F)cc1 (relative stereo) | 1.7
20 | O=C(Nc1cccc(Cl)c1)N[C@H]1CC[C@H](Oc2ccc(F)cc2)CC1 | 6.4
21 | COC(=O)c1ccc(NC(=O)N[C@H]2CC[C@H](Oc3ccc(F)cc3)CC2)cc1 | 12.8
22 | O=C(Nc1ccccc1Cl)N[C@H]1CC[C@H](Oc2ccc(F)cc2)CC1 | 18.5
23 | O=C(Nc1cccc(C(F)(F)F)c1)N[C@H]1CC[C@H](OCc2ccc(F)cc2)CC1 | 4.4

Target: Eukaryotic translation initiation factor 2-alpha kinase 1 (Homo sapiens) (UniProt Q9BQI3)
Assay: Activation of HRI in human CRL-2813-pBISA-DL(ATF-4) reporter cells assessed as reduction of ternary complex at 30 uM by dual-luciferase reporter gene assay relative to control
Conditions: not given
Summary of the method: as §2

Row | SMILES | Ratio
24 | O=C(Nc1cccc(C(F)(F)F)c1)N[C@H]1CC[C@H](Oc2ccc(Cl)cc2)CC1 | 6.73
25 | O=C(Nc1cccc(F)c1)N[C@H]1CC[C@H](Oc2ccc(F)cc2)CC1 | 6.54
26 | O=C(Nc1ccccc1C(F)(F)F)N[C@H]1CC[C@H](Oc2ccc(F)cc2)CC1 | 1.56
27 | O=C(Nc1cccc(C(F)(F)F)c1)N[C@H]1CC[C@H](Oc2ccc(C(F)(F)F)cc2)CC1 | 25.1
28 | O=C(Nc1ccccc1Br)N[C@H]1CC[C@H](Oc2ccc(F)cc2)CC1 | 5.23
29 | O=C(Nc1ccc(I)cc1)N[C@H]1CC[C@H](Oc2ccc(F)cc2)CC1 | 3.77
30 | COc1cccc(NC(=O)N[C@H]2CC[C@H](Oc3ccc(F)cc3)CC2)c1 | 3.81
31 | COC(=O)c1ccccc1NC(=O)N[C@H]1CC[C@@H](Oc2ccc(F)cc2)CC1 | 3.79
32 | O=C(Nc1cccc(I)c1)N[C@H]1CC[C@H](Oc2ccc(F)cc2)CC1 | 7.63
33 | O=C(Nc1cccc(C(F)(F)F)c1)N[C@H]1CCC[C@H](Oc2ccc(C(F)(F)F)cc2)C1 (relative stereo) | 4.52
34 | O=C(Nc1cccc(C(F)(F)F)c1)N[C@H]1CC[C@H](Oc2ccccc2C(F)(F)F)CC1 | 15.7
35 | O=C(Nc1cccc(Br)c1)N[C@H]1CC[C@H](Oc2ccc(F)cc2)CC1 | 9.52
36 | CSc1cccc(NC(=O)N[C@H]2CC[C@H](Oc3ccc(F)cc3)CC2)c1 | 6.67
37 | O=C(Nc1ccc(C(=O)O)cc1)N[C@H]1CC[C@H](Oc2ccc(F)cc2)CC1 | 3.49
38 | O=C(Nc1ccccc1I)N[C@H]1CC[C@H](Oc2ccc(F)cc2)CC1 | 3.25
39 | O=C(Nc1cccc(C(F)(F)F)c1)N[C@H]1CCCC[C@@H]1Oc1ccc(C(F)(F)F)cc1 (relative stereo) | 5.89
40 | O=C(Nc1cccc(Cl)c1)N[C@H]1CC[C@H](Oc2ccc(F)cc2)CC1 | 8.76
41 | COC(=O)c1ccc(NC(=O)N[C@H]2CC[C@H](Oc3ccc(F)cc3)CC2)cc1 | 3.97
42 | O=C(Nc1ccccc1Cl)N[C@H]1CC[C@H](Oc2ccc(F)cc2)CC1 | 5.37
43 | O=C(Nc1cccc(C(F)(F)F)c1)N[C@H]1CC[C@H](OCc2ccc(F)cc2)CC1 | 9.58

Tested on: NIH3T3
Assay: Cytotoxicity against mouse NIH/3T3 cells after 5 days by SRB assay
Assay type: cell-based
Conditions: NIH3T3, 120 h
Summary of the method: (§3)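 CRL-2813 melanoma or NIH/3T3 fibroblasts seeded in 96-well plates, exposed 5 days to 0.5–20 μM compound; fixed in cold 10% TCA, bound sulforhodamine B measured. % growth = 100×(T−T0)/(C−T0). IC50 derived; triplicate, three independent experiments.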

Row | SMILES | IC50 [µM]
44 | O=C(Nc1cccc(C(F)(F)F)c1)N[C@H]1CC[C@H](Oc2ccc(C(F)(F)F)cc2)CC1 | 3.4

Target: Eukaryotic translation initiation factor 2-alpha kinase 1 (Homo sapiens) (UniProt Q9BQI3)
Assay: Activation of HRI in human CRL2813 cells assessed as eIF2alpha phosphorylation after 6 hrs by Western blotting analysis
Assay type: cell-based
Conditions: not given
Summary of the method: as §1

Row | SMILES | Activity
45 | O=C(Nc1cccc(F)c1)N[C@H]1CC[C@H](Oc2ccc(F)cc2)CC1 | Active
46 | O=C(Nc1ccccc1C(F)(F)F)N[C@H]1CC[C@H](Oc2ccc(F)cc2)CC1 | Active

Target: Eukaryotic translation initiation factor 2-alpha kinase 1 (Homo sapiens) (UniProt Q9BQI3)
Assay: Activation of HRI in human CRL2813 cells assessed as reduction in cyclin D1 mRNA expression at 7.5 to 15 uM after 6 hrs by RT-PCR analysis
Assay type: cell-based
Conditions: not given
Summary of the method: (§4)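 CRL-2813 cells incubated with 7.5 or 15 μM compound for 6 h; CHOP and cyclin D1 mRNA measured by real-time PCR. Each run in triplicate, mean of three independent experiments ±S.E.M.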

Row | SMILES | Activity
47 | O=C(Nc1cccc(F)c1)N[C@H]1CC[C@H](Oc2ccc(F)cc2)CC1 | Active
48 | O=C(Nc1ccccc1C(F)(F)F)N[C@H]1CC[C@H](Oc2ccc(F)cc2)CC1 | Active

Target: Eukaryotic translation initiation factor 2-alpha kinase 1 (Homo sapiens) (UniProt Q9BQI3)
Assay: Activation of HRI in human CRL2813 cells assessed as increase in CHOP mRNA expression at 7.5 to 15 uM after 6 hrs by RT-PCR analysis
Assay type: cell-based
Conditions: not given
Summary of the method: as §4

Row | SMILES | Activity
49 | O=C(Nc1cccc(F)c1)N[C@H]1CC[C@H](Oc2ccc(F)cc2)CC1 | Active
50 | O=C(Nc1ccccc1C(F)(F)F)N[C@H]1CC[C@H](Oc2ccc(F)cc2)CC1 | Active

Tested on: not listed separately
Assay: Antiproliferative activity against human CRL2813 cells after 3 days by SRB assay in presence of non-targeting siRNA
Assay type: functional, cell-based
Conditions: CRL2813, 72 h
Summary of the method: (§5)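 CRL-2813 cells transiently transfected (Lipofectamine 2000) with HRI-targeting or non-targeting siRNA, then treated with compound dose range; proliferation by SRB after 3 days. IC50 calculated per siRNA condition; ratio is HRI-siRNA over non-targeting IC50. Triplicate, three independent experiments; mean±S.E.M.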

Row | SMILES | IC50 [µM]
51 | O=C(Nc1cccc(C(F)(F)F)c1)N[C@H]1CC[C@H](Oc2ccc(C(F)(F)F)cc2)CC1 | 0.66

Tested on: not listed separately
Assay: Antiproliferative activity against human CRL2813 cells after 3 days by SRB assay in presence of HRI-targeting siRNA
Assay type: functional, cell-based
Conditions: CRL2813, 72 h
Summary of the method: as §5

Row | SMILES | IC50 [µM]
52 | O=C(Nc1cccc(C(F)(F)F)c1)N[C@H]1CC[C@H](Oc2ccc(C(F)(F)F)cc2)CC1 | 5

Target: Eukaryotic translation initiation factor 2-alpha kinase 1 (Homo sapiens) (UniProt Q9BQI3)
Assay: Activation of HRI in human CRL2813 cells assessed as reduction in cyclin D1 protein expression at 10 uM after 6 hrs by Western blotting analysis
Assay type: cell-based
Conditions: not given
Summary of the method: as §1

Row | SMILES | Activity
53 | O=C(Nc1cccc(F)c1)N[C@H]1CC[C@H](Oc2ccc(F)cc2)CC1 | Active
54 | O=C(Nc1ccccc1C(F)(F)F)N[C@H]1CC[C@H](Oc2ccc(F)cc2)CC1 | Active

Tested on: not listed separately
Assay: Selectivity ratio of IC50 for mouse NIH/3T3 cells to IC50 for human CRL2813 cells
Assay type: ADME, cell-based
Conditions: NIH/3T3 cells and CRL2813 cells, read-out: Ratio IC50

Row | SMILES | selectivity ratio
55 | O=C(Nc1cccc(C(F)(F)F)c1)N[C@H]1CC[C@H](Oc2ccc(C(F)(F)F)cc2)CC1 | 7.4

Tested on: not listed separately
Assay: Cytotoxicity against human CRL2813 cells after 5 days by SRB assay
Assay type: functional, cell-based
Conditions: CRL2813, 120 h
Summary of the method: as §3

Row | SMILES | IC50 [µM]
56 | O=C(Nc1cccc(C(F)(F)F)c1)N[C@H]1CC[C@H](Oc2ccc(Cl)cc2)CC1 | 2
57 | O=C(Nc1cccc(F)c1)N[C@H]1CC[C@H](Oc2ccc(F)cc2)CC1 | 8.3
58 | O=C(Nc1ccccc1C(F)(F)F)N[C@H]1CC[C@H](Oc2ccc(F)cc2)CC1 | > 20
59 | O=C(Nc1cccc(C(F)(F)F)c1)N[C@H]1CC[C@H](Oc2ccc(C(F)(F)F)cc2)CC1 | 0.46
60 | O=C(Nc1ccccc1Br)N[C@H]1CC[C@H](Oc2ccc(F)cc2)CC1 | 7.7
61 | O=C(Nc1ccc(I)cc1)N[C@H]1CC[C@H](Oc2ccc(F)cc2)CC1 | 10.2
62 | COc1cccc(NC(=O)N[C@H]2CC[C@H](Oc3ccc(F)cc3)CC2)c1 | 14
63 | COC(=O)c1ccccc1NC(=O)N[C@H]1CC[C@@H](Oc2ccc(F)cc2)CC1 | 14.5
64 | O=C(Nc1cccc(I)c1)N[C@H]1CC[C@H](Oc2ccc(F)cc2)CC1 | 5.2
65 | O=C(Nc1cccc(C(F)(F)F)c1)N[C@H]1CCC[C@H](Oc2ccc(C(F)(F)F)cc2)C1 (relative stereo) | 3.8
66 | O=C(Nc1cccc(C(F)(F)F)c1)N[C@H]1CC[C@H](Oc2ccccc2C(F)(F)F)CC1 | 1.4
67 | O=C(Nc1cccc(Br)c1)N[C@H]1CC[C@H](Oc2ccc(F)cc2)CC1 | 6.2
68 | CSc1cccc(NC(=O)N[C@H]2CC[C@H](Oc3ccc(F)cc3)CC2)c1 | 11.1
69 | O=C(Nc1ccc(C(=O)O)cc1)N[C@H]1CC[C@H](Oc2ccc(F)cc2)CC1 | 11.6
70 | O=C(Nc1ccccc1I)N[C@H]1CC[C@H](Oc2ccc(F)cc2)CC1 | > 20
71 | O=C(Nc1cccc(C(F)(F)F)c1)N[C@H]1CCCC[C@@H]1Oc1ccc(C(F)(F)F)cc1 (relative stereo) | 3.1
72 | O=C(Nc1cccc(Cl)c1)N[C@H]1CC[C@H](Oc2ccc(F)cc2)CC1 | 5.9
73 | COC(=O)c1ccc(NC(=O)N[C@H]2CC[C@H](Oc3ccc(F)cc3)CC2)cc1 | 11.6
74 | O=C(Nc1ccccc1Cl)N[C@H]1CC[C@H](Oc2ccc(F)cc2)CC1 | 9.1
75 | O=C(Nc1cccc(C(F)(F)F)c1)N[C@H]1CC[C@H](OCc2ccc(F)cc2)CC1 | 2.65

Source: ChEMBL document CHEMBL3098030, “Explorations of substituted urea functionality for the discovery of new activators of the heme-regulated inhibitor kinase” (J Med Chem, 2013)
